In the library only some 4.6% were active in any assay of this set; here they are far more common.
TAAR1 antag: human TAAR1 antagonists, primary screen, Fluo-8 calcium fluorescence, CHO RD-HGA16 cells. Trace amine-associated receptor 1 (Homo sapiens), Q96RJ0. antagonist. inhibition, % at 3 µM. 1.5% of 360,000 active. AID 624466, 2012;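 active means inhibition above a per-plate cutoff, the mean inhibition of test compounds on that plate plus 3 SD, cut at about 49% in these data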;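 further: 0% = DMSO plus EC80 beta-PEA response and 100% = DMSO alone without agonist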
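Test system – hTAAR1-expressing CHO RD-HGA16 cells, Gα16-coupled · Also added – β-PEA at EC80 concentration, post-compound challenge · Compound – 3 µM, single point · Incubation – dye loading 75 min at 37 °C, then 30 min room temperature · Measured by – Fluo-8 intracellular calcium dye fluorescence, real-time kinetic reads · Benchmarks – vehicle and agonist controls · Replicates – singlicate, one well per test compound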
GPR7 antagonist: GPR7 receptor antagonists, primary screen, cell-based, fluorescence, single concentration | Neuropeptides B/W receptor type 1 (Homo sapiens), P48145 | GPR7-expressing cells, fluorescence antagonist assay | inhibition, % at 4.4 µM | 1.1% of 290,000 active; in the data active means inhibition above about 16%, passing the limit was not always enough;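 further: cells stimulated with the agonist NPW; 0% = agonist with vehicle and 100% = vehicle without agonist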
Target sequence (P48145 whole entry, looked up): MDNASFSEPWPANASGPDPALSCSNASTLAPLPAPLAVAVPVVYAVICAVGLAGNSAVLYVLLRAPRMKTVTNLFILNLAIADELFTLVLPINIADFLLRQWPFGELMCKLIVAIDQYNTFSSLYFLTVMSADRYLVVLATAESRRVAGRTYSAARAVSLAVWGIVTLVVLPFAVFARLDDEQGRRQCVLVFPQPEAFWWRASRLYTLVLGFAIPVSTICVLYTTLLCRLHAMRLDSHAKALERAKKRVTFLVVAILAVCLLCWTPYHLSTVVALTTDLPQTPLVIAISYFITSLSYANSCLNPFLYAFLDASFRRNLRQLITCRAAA
CHO parental Ca: ATP-evoked calcium signal inhibitors, parental CHO, primary screen, counter-screen for OX1R antagonist project, cell-based, fluorescence, Fluo-8 calcium dye; 0.63% of 330,000 active; inhibition, % at 5.6 µM; parental CHO-K1, ATP-induced calcium, Fluo-8 fluorescence;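 active means inhibition above that plate's mean sample inhibition plus 3 SD, cut at about 26% in these data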;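 further: 0% = ATP-challenged DMSO wells and 100% = DMSO wells without ATP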
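test system = CHO parental line | reagent = ATP stimulus | measured by = intracellular calcium via Fluo-8 no-wash fluorescent dye | control set = ATP and no-ATP DMSO wells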
OX1R antag-1: OX1R (HCRTR1) antagonists, primary screen, fluorescence, CHO/OX1R cells, Fluo-8 calcium, orexin A. Orexin/Hypocretin receptor type 1 (Homo sapiens), O43613. Fluo-8 calcium fluorescence. inhibition, % at 5 µM. 0.43% of 330,000 active;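 active means inhibition above its plate's threshold, mean inhibition of all tested compounds on the plate plus 3 SD, cut at about 37% in these data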;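 further: 0% = orexin A challenge wells and 100% = SB-334867-A antagonist wells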
OX1R antag-2: antagonists of human orexin 1 receptor (OX1R); 1.8% of 330,000 active; AID 485270, 2010; inhibition, % at 6.6 µM; OX1R-expressing cells, FRET antagonist read-out; in the data active means inhibition mostly above about 38%, no sharp cut-off; inactive means mostly below about 40%;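 further: 0% = agonist challenge alone and 100% = reference antagonist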
TAAR1 agonist: human TAAR1 agonists, primary screen, Fluo-8 calcium fluorescence, CHO RD-HGA16 cells; vehicle wells 0%, saturating PEA agonist 100%; 0.99% of 360,000 active; AID 624467, 2012; activation, % at 3 µM;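 active means activation above the mean activation of all test compounds in the run plus 3 SD, cut at about 38% in these data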
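Repeats: no replicates (n 1) | Material: CHO-derived RD-HGA16 cells with stable Gα16 and human TAAR1 | Technique: Kinetic Fluo-8 calcium fluorescence | Schedule: 17-24 h seeding, 75 min 37 °C dye, 30 min RT | Evaluation: % activation from peak over basal fluorescence ratio, DMSO-to-PEA scaled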
TAAR1 nonsel count: nonselective antagonists in TAAR1 counter-screen cells, counter-screen for hTAAR1 antagonist project, cell-based, fluorescence, calcium; shares compounds with TAAR1 antag; counterscreen cell line, antagonist mode; inhibition, % at 3 µM; 77% of 2,400 active; in the data active means inhibition above about 22%;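 further: CHO-Ga16 host cells stimulated with ATP at an EC80 level; 0% = agonist EC80 plus vehicle and 100% = vehicle without agonist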
TAAR1 ant conf: human TAAR1 antagonists, retest of hits, confirmation, cell-based, fluorescence; 40% of 2,400 active; TAAR1-expressing cells, fluorescence antagonist read-out; inhibition, % at 3 µM; AID 651785, 2012; shares compounds with TAAR1 antag; in the data active means inhibition above about 49%;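 further: CHO-Ga16 host cells challenged with agonist PEA near its EC80; 0% = agonist at EC80 plus vehicle and 100% = vehicle with no agonist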
Ga16 nonsel ag: calcium activation in Ga16-expressing cells, counter-screen for TAAR1 antagonist project, cell-based, fluorescence; 18% of 2,400 active; agonist counterscreen; shares compounds with TAAR1 antag; AID 651953, 2012; activation, % at 3 µM; in the data active means activation above about 12%;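 further: 0% = vehicle wells and 100% = saturating stimulus response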
TAAR1 ag counter: TAAR1 activation by candidate antagonists – cell-based, fluorescence, counter-screen for TAAR1 antagonist project; hTAAR1 cell line, agonist mode; activation, % at 3 µM; 2% of 2,400 active; shares compounds with TAAR1 antag; AID 651955, 2012; in the data active means activation above about 37%;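 further: CHO cells stably expressing TAAR1 with calcium dye readout; 0% = DMSO vehicle and 100% = full agonist response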
The depositor's hits bear a star; . = no result shown.

SMILES	TAAR1 antag	GPR7 antagonist	CHO parental Ca	OX1R antag-1	OX1R antag-2	TAAR1 agonist	TAAR1 nonsel count	TAAR1 ant conf	Ga16 nonsel ag	TAAR1 ag counter
O=C(C[C@H]1C/C=C\CC[C@H](Cc2ccc(F)cc2)C(=O)O[C@@H](c2ccccc2)CNC1=O)N[C@@H](CO)Cc1ccccc1	59*	.	-16	-11	10	33	35*	49*	10	12
CCOC(=O)c1cn(-c2c(Cl)cccc2Cl)c2cc(Cl)c([N+](=O)[O-])cc2c1=O	30	-7	-10	-25	52	10	.	.	.	.
O=C(CSc1nnc(CNC(=O)c2c(F)cccc2F)o1)NCc1ccccc1Cl	-5	0	-12	-22	21	0	.	.	.	.
O=C(Nc1ccc(-c2noc(CCc3ccccc3)n2)cc1)c1cccnc1	69*	2	9	16	26	24	37*	51*	14*	14
Cc1cc(=O)n(C(C)(C)C)c(=O)n1Cc1ccccc1	-4	2	0	-10	0	-3	.	.	.	.
COc1ccc(C2=NOC(Cn3nc(C(=O)NCc4cccs4)cc3-c3ccccc3)C2)cc1 (configuration not stated)	77*	.	-6	-14	23	16	40*	51*	8	6
CCCc1cc(=O)oc2cc(C)cc(OCC(=O)N3C[C@H]4C[C@@H](C3)c3cccc(=O)n3C4)c12	5	.	.	.	.	1	.	.	.	.
Cc1nc2ccccc2c(=O)n1/N=C/c1cn[nH]c1-c1ccccc1	58*	-4	-25	-33	2	15	27*	36	7	8
COc1cc(NC(=O)c2ccccc2OCc2ccccc2)cc(OC)c1OC	61*	3	-14	-14	45*	7	20	47	8	9
Cc1ccc(C)c(/C=N/Nc2ccccn2)c1	105*	7	-7	-8	27	-4	-2	0	1	0
CCOC(=O)C(Cc1ccc(NC(C)=O)cc1)N1C(=O)c2ccccc2C1=O (configuration not stated)	58*	.	-12	-15	3	14	24*	46	9	8
COc1ccccc1NC(=O)Nc1nc(CC(=O)Nc2ccc(F)c(F)c2)cs1	42	.	13	-13	34	13	.	.	.	.
COc1cc(C(=O)NCCc2c[nH]c3ccccc23)ccc1OCc1c(C)noc1C	63*	3	5	-4	13	16	31*	48	10	8
COc1cccc(C(C(=O)NCc2ccccc2)N2CCN(C(=O)C3CCCO3)CC2)c1OC (configuration not stated)	-6	.	.	.	.	0	.	.	.	.
Cc1cc(C)cc([C@H]2C[C@]34CN(C(=O)OC(C)(C)C)S(=O)(=O)[C@H]3C[C@H]2O4)c1	3	.	.	.	.	-2	.	.	.	.
CCCCCCn1nc(C(=O)OCC(=O)c2c(N)n(C)c(=O)n(C)c2=O)c2ccccc2c1=O	78*	5	-15	-22	16	6	36*	53*	9	8
CCCCN1C(=O)C(CC(=O)NCCCN(C)C)CC(C(=O)N2CCCCCC2)=C1C (configuration not stated)	4	.	.	.	.	0	.	.	.	.

Bioassay records deposited in PubChem by The Scripps Research Institute Molecular Screening Center.
